Test results published in EPA's CvTdb concentration-time database.

Tests used:
Rat [1] = test: concentration in liver after dosing; conditions: 6 h; dosed: Fluorotelomer alcohol 8+2; 80 mg/kg; oral; Female; Harlan Sprague Dawley
Rat [2] = test: concentration in liver after dosing; conditions: 1 h; dosed: Fluorotelomer alcohol 8+2; 80 mg/kg; oral; Female; Harlan Sprague Dawley
Rat [3] = test: concentration in plasma after dosing; conditions: dosed: Fluorotelomer alcohol 8+2, 12 mg/kg, iv, Male, F344
Rat [4] = test: concentration in kidney after dosing; conditions: 1 h; dosed: Fluorotelomer alcohol 8+2; 24 mg/kg; oral; Male; Harlan Sprague Dawley
Rat [5] = test: concentration in plasma after dosing; conditions: dosed: Fluorotelomer alcohol 8+2, 24 mg/kg, oral, Male, Harlan Sprague Dawley
Rat [6] = test: concentration in plasma after dosing; conditions: dosed: Fluorotelomer alcohol 8+2, 12 mg/kg, iv, Male, F344; remark: listed apart in the source
Rat [7] = test: concentration in plasma after dosing; conditions: dosed: Fluorotelomer alcohol 8+2, 12 mg/kg, iv, Male, F344; remark: listed apart in the source
Rat [8] = test: concentration in plasma after dosing; conditions: 40 min; dosed: dichloroacetic acid; 40 mg/kg; oral; Female; Harlan Sprague Dawley
Rat [9] = test: concentration in plasma after dosing; conditions: 40 min; dosed: dichloroacetic acid; 100 mg/kg; oral; Male; F344
Rat [10] = test: concentration in plasma after dosing; conditions: 10 min; dosed: dichloroacetic acid; 10 mg/kg; iv; Male; F344
human = test: concentration in plasma after dosing; negative times count back from the end of exposure; conditions: dosed: trichloroethylene, 100 ppm, inhalation, duration: 4 hr, person
Procedure, shortened: (§1)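 Sampling and analytical methods are those of each source and frequently went unreported. The concentration-versus-time and amount-versus-time points were compiled from published in vivo toxicokinetic studies and two structured collections. Most were digitised from plot screenshots with WebPlotDigitizer, with others copied from tables, in the reported units.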

dog = test: concentration in urine after dosing; conditions: dosed: trichloroethylene, 100 ppm, inhalation, duration: 6 hr, male, beagle
Procedure, shortened: as §1

Rat [11] = test: concentration in liver after dosing; conditions: 1 h; dosed: Perfluorodecanoic acid; 10 mg/kg; oral; Male; Harlan Sprague Dawley
Rat [12] = test: concentration in heart after dosing; conditions: 5.333 h; dosed: Thiodiglycolic Acid; 20 mg/kg; iv; Female; Harlan Sprague Dawley
Rat [13] = test: concentration in heart after dosing; conditions: 20 min; dosed: Thiodiglycolic Acid; 20 mg/kg; iv; Female; Harlan Sprague Dawley
Rat [14] = test: concentration in heart after dosing; conditions: 20 min; dosed: Thiodiglycolic Acid; 20 mg/kg; iv; Female; Harlan Sprague Dawley; remark: listed apart in the source
Rat [15] = test: concentration in heart after dosing; conditions: 3 h; dosed: Thiodiglycolic Acid; 20 mg/kg; iv; Female; Harlan Sprague Dawley
Rat [16] = test: concentration in liver after dosing; conditions: 40 min; dosed: Thiodiglycolic Acid; 20 mg/kg; iv; Female; Harlan Sprague Dawley
Rat [17] = test: concentration in heart after dosing; conditions: 40 min; dosed: Thiodiglycolic Acid; 20 mg/kg; iv; Male; Harlan Sprague Dawley
Rat [18] = test: concentration in heart after dosing; conditions: 2 h; dosed: Thiodiglycolic Acid; 20 mg/kg; iv; Female; Harlan Sprague Dawley
Rat [19] = test: concentration in heart after dosing; conditions: 4 h; dosed: Thiodiglycolic Acid; 20 mg/kg; iv; Male; Harlan Sprague Dawley
Rat [20] = test: concentration in thymus after dosing; conditions: 4 h; dosed: Thiodiglycolic Acid; 20 mg/kg; iv; Male; Harlan Sprague Dawley
Rat [21] = test: concentration in plasma after dosing; conditions: 1 h; dosed: Thiodiglycolic Acid; 20 mg/kg; iv; Female; Harlan Sprague Dawley
Rat [22] = test: concentration in thymus after dosing; conditions: 2 h; dosed: Thiodiglycolic Acid; 20 mg/kg; iv; Female; Harlan Sprague Dawley
Rat [23] = test: concentration in plasma after dosing; conditions: 9 h; dosed: Primidone; 30 mg/kg; oral; Female; F344
Rat [24] = test: concentration in plasma after dosing; conditions: 0.5 h; dosed: Primidone; 80 mg/kg; oral; Female; Harlan Sprague-Dawley
Rat [25] = test: concentration in heart after dosing; conditions: 6 h; dosed: Bis 2-Chloroethoxy Methane; 20 mg/kg; iv; Female; F344
Rat [26] = test: concentration in heart after dosing; conditions: 40 min; dosed: Bis 2-Chloroethoxy Methane; 20 mg/kg; iv; Male; F344
Rat [27] = test: concentration in liver after dosing; conditions: 40 min; dosed: Bis 2-Chloroethoxy Methane; 20 mg/kg; iv; Male; F344
Rat [28] = test: concentration in liver after dosing; conditions: 2 h; dosed: Bis 2-Chloroethoxy Methane; 20 mg/kg; iv; Male; F344
Rat [29] = test: concentration in thymus after dosing; conditions: 6 h; dosed: Bis 2-Chloroethoxy Methane; 20 mg/kg; iv; Male; F344
Rat [30] = test: concentration in plasma after dosing; conditions: 3 h; dosed: Bis 2-Chloroethoxy Methane; 20 mg/kg; iv; Female; F344
Rat [31] = test: concentration in plasma after dosing; conditions: 6 h; dosed: Bis 2-Chloroethoxy Methane; 20 mg/kg; iv; Female; F344
Rat [32] = test: concentration in thymus after dosing; conditions: 4 h; dosed: Bis 2-Chloroethoxy Methane; 20 mg/kg; iv; Female; F344
Rat [33] = test: concentration in thymus after dosing; conditions: 4 h; dosed: Bis 2-Chloroethoxy Methane; 20 mg/kg; iv; Female; F344; remark: listed apart in the source
Rat [34] = test: concentration in plasma after dosing; conditions: 10 min; dosed: Bis 2-Chloroethoxy Methane; 20 mg/kg; iv; Female; F344

OCCC(F)(F)C(F)(F)C(F)(F)C(F)(F)C(F)(F)C(F)(F)C(F)(F)C(F)(F)F [Fluorotelomer alcohol 8+2]
Conditions	concentration in kidney [ng/g]	concentration in liver [ng/g]
Rat [1]	–	2020
Rat [2]	–	5950
Rat [4]	1140	–

Conditions	concentration in plasma [ng/mL]
Rat [3], 0.75 h	818
Rat [3], 12 h	14.2
Rat [5], 0.25 h	176
Rat [5], 24 h	3.78
Rat [6], 1 h	619
Rat [6], 6 h	38.5
Rat [7], 0.5 h	1220
Rat [7], 9 h	19.6

O=C(O)C(Cl)Cl [dichloroacetic acid]
Conditions	concentration in plasma [ng/mL]
Rat [8]	10700
Rat [9]	39400
Rat [10]	8110

human
Conditions	concentration in plasma [ng/mL]
0 h	8
0.25 h	5
0.5 h	5
1.75 h	4
4 h	5
12 h	5

human, during exposure
Conditions	concentration in plasma [ng/mL]
-2 h	4
-1 h	10

O=C(O)C(Cl)(Cl)Cl [trichloroacetic acid]
dog
Conditions	concentration in urine [ng/mL]
24 h	32600
48 h	92800
72 h	204000
96 h	386000
120 h	228000

O=C(O)C(F)(F)C(F)(F)C(F)(F)C(F)(F)C(F)(F)C(F)(F)C(F)(F)C(F)(F)C(F)(F)F [Perfluorodecanoic acid]
Conditions	concentration in liver [ng/g]
Rat [11]	50300

O=C(O)CSCC(=O)O [Thiodiglycolic Acid]
Conditions	concentration in heart [ng/g]	concentration in liver [ng/g]	concentration in plasma [ng/mL]	concentration in thymus [ng/g]
Rat [12]	642	–	–	–
Rat [13]	5330	–	–	–
Rat [14]	6060	–	–	–
Rat [15]	1150	–	–	–
Rat [16]	–	92500	–	–
Rat [17]	2020	–	–	–
Rat [18]	1420	–	–	–
Rat [19]	989	–	–	–
Rat [20]	–	–	–	1490
Rat [21]	–	–	2900	–
Rat [22]	–	–	–	1910

CCC1(c2ccccc2)C(=O)NC(=O)NC1=O [Phenobarbital]
Conditions	concentration in plasma [ng/mL]
Rat [23]	990
Rat [24]	1480

ClCCOCOCCCl [Bis 2-Chloroethoxy Methane]
Conditions	concentration in heart [ng/g]	concentration in liver [ng/g]	concentration in plasma [ng/mL]	concentration in thymus [ng/g]
Rat [25]	33.8	–	–	–
Rat [26]	6920	–	–	–
Rat [27]	–	3320	–	–
Rat [28]	–	564	–	–
Rat [29]	–	–	–	19.5
Rat [30]	–	–	87.3	–
Rat [31]	–	–	17.6	–
Rat [32]	–	–	–	108
Rat [33]	–	–	–	76.5
Rat [34]	–	–	9960	–
